Measured values reported in ChEMBL document CHEMBL4725346, “Syntheses and Evaluation of New Bisacridine Derivatives for Dual Binding of G-Quadruplex and i-Motif in Regulating Oncogene c-myc Expression” (J Med Chem, 2020).
The source made the active and inactive calls. No cut-off for these calls is given here.

Key:
[1] = Toxicity in BALB/c nude mouse xenografted with human SiHa cells assessed as effect on liver weight at 15 mg/kg, ip administered once per 2 days for 18 days; type: organism-based; settings: in vivo, 432 h, time 18 day
How it was run: (§1)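 SiHa tumour fragments passaged from donor mice implanted in the underarm of female BALB/c nude mice (six per group). Compound given at 15 mg/kg ip once every two days for 18 days, with saline and cisplatin 0.2 mg/kg control groups. Body weight recorded every two days; at day 18 mice were sacrificed and organs weighed.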

[2] = Stabilization of c-myc promoter i-motif DNA Py33 (unknown origin) by 1H NMR spectra analysis
How it was run: (§2)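 1D ¹H NMR titration with water suppression at 25 °C on a 600 MHz spectrometer. DNA at 0.5 mM in 10% D₂O/90% H₂O: Pu27 in 10 mM Tris-HCl pH 7.4, Py33 in 1× BPES pH 6.4. Annealed at 95 °C for 5 min before titration; ligand stock in d₆-DMSO.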

SiHa [3] = test: Inhibition of cell invasion in human SiHa cells at 0.5 uM by transwell assay relative to control; type: functional
How it was run: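 Transwell assay: SiHa cells incubated 24 h with 0.5 µM compound. Cell […] through the transwell was compared with an untreated control.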

Quadruplex DNA [4] = test: Binding affinity to 5'-biotin labeled c-myc promoter G-quadruplex DNA Pu27 (unknown origin) by UV titration method; type: nucleic-acid assay
SiHa [5] = test: Induction of apoptosis in human SiHa cells assessed as necrotic cells at 2.4 uM after 24 hrs by annexin V/FITC-propidium iodide staining-based flow cytometric method ( Rvb = 0.1%); type: functional
CA46 [6] = test: Antiproliferative activity against human CA46 cells after 48 hrs by MTT assay; type: functional, cell-based
Quadruplex DNA [7] = test: Stabilization of c-myc promoter G-quadruplex DNA Pu27 (unknown origin) by 1H NMR spectra analysis; type: nucleic-acid assay; how it was run: as §2
Quadruplex DNA [8] = test: Binding affinity to c-myc promoter G-quadruplex/i-motif in human SiHa cells assessed as reduction in c-myc expression at 2.5 uM incubated for 24 hrs by Western blot analysis; type: cell-based; parameters: scale not given: the % may be the effect or the level left
How it was run: (§3)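 SiHa cells treated 24 h at 0, 0.625, 1.25 and 2.5 μM, then lysed in buffer with 1 mM PMSF. Protein measured by BCA, equal loads run on 8% gel and blotted to PVDF. Probed with anti-c-MYC and anti-β-actin (loading control), HRP anti-rabbit secondary, chemiluminescence read-out.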

Quadruplex DNA [9] = test: Binding affinity to c-myc promoter G-quadruplex/i-motif in human SiHa cells assessed as reduction in c-myc expression at 1.25 uM incubated for 24 hrs by Western blot analysis; type: cell-based; parameters: scale not given: the % may be the effect or the level left; how it was run: as §3
[10] = Toxicity in BALB/c nude mouse xenografted with human SiHa cells assessed as effect on body weight at 15 mg/kg, ip administered once per 2 days for 18 days; type: organism-based; settings: in vivo, 432 h, time 18 day; how it was run: as §1
CA46 [11] = test: Induction of apoptosis in human CA46 cells at 0.6 to 2.4 uM after 24 hrs by propidium iodide staining based flow cytometry; type: functional, cell-based; settings: dose microM 0.6-2.4, time 24.0 hrs
Quadruplex DNA [12] = test: Binding affinity to c-myc mutated promoter G-quadruplex/i-motif (unknown origin) expressed in human SiHa cells assessed as reduction in c-myc transcription by measuring decrease in ratio of renilla/firefly luciferase activity at 0.025 to 0.1 uM after 48 hrs by dual-luciferase reporter assay; type: cell-based; settings: dose microM 0.025-0.1, time 48.0 hrs
How it was run: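 SiHa cells transfected with 200 ng psiCHECK2 plasmid carrying wild-type, mutant or deleted c-myc promoter. Compounds added 8 h after transfection, then incubated 48 h at 37 °C. Cells washed with ice-cold PBS; Renilla/firefly activity ratio read by dual-luciferase assay.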

Quadruplex DNA [13] = test: Stabilization of c-myc promoter G-quadruplex DNA Pu27 (unknown origin) assessed as effect on melting temperature at 5 uM by CD spectroscopy; type: nucleic-acid assay
How it was run: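 CD melting: Pu27 diluted to 1 µM in 10 mM Tris-HCl, 5 mM KCl, pH 7.4, with or without ligand. Annealed at 95 °C for 5 min, slowly cooled, then heated at 1 °C/min while monitoring 260 nm. Tm obtained by curve fitting.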

[14] = Stabilization of 5'-FAM/3'-TAMRA labeled c-myc promoter i-motif DNA FPy33T (unknown origin) assessed as change in melting temperature at 1 uM by FRET assay (reference value: 53.2 degreeC)
How it was run: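 FRET melting of dual FAM/TAMRA-labelled FPy33T annealed in 1× BPES (30 mM potassium phosphate, 1 mM EDTA, 100 mM KCl), pH 5.5. Final 0.2 µM DNA with or without ligand. Excitation 470 nm, emission 530 nm, read every 1 °C over 37–99 °C. ΔTm taken against DNA alone.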

[15] = Toxicity in BALB/c nude mouse xenografted with human SiHa cells assessed as effect on spleen weight at 15 mg/kg, ip administered once per 2 days for 18 days; type: organism-based; settings: in vivo, 432 h, time 18 day; how it was run: as §1
CA46 [16] = test: Induction of cell cycle arrest in human CA46 cells assessed as accumulation of cells at G2/M phase at 0.15 to 0.6 uM after 24 hrs by propidium iodide staining based flow cytometry; type: functional; settings: dose microM 0.15-0.6, time 24.0 hrs
SiHa [17] = test: Induction of apoptosis in human SiHa cells assessed as early apoptotic cells at 0.6 uM after 24 hrs by annexin V/FITC-propidium iodide staining-based flow cytometric method ( Rvb = 0.3%); type: functional
[18] = Stabilization of c-myc promoter i-motif DNA Py33 (unknown origin) assessed as decrease in negative peak intensity at pH 5.5 measured at 260 nanometer by CD spectroscopy
How it was run: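 Py33 at 1 µM in 1× BPES pH 5.5 (pH 6.8 random-coil reference), with or without ligand. Annealed at 95 °C for 5 min, cooled, kept at 4 °C overnight. CD spectra in a 4 mm cuvette over 230–350 nm, three scans averaged, buffer-corrected; peaks followed at 288 and 260 nm.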

Quadruplex DNA [19] = test: Binding affinity to c-myc promoter G-quadruplex/i-motif in human SiHa cells assessed as reduction in c-myc mRNA level incubated for 24 hrs by qRT-PCR analysis; type: cell-based; settings: dose microM 0.625-2.5, time 24.0 hrs
How it was run: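 SiHa cells at 0, 0.625, 1.25 and 2.5 μM for 24 h; DMSO control. Total RNA extracted with TRIzol. 1.5 μg RNA reverse-transcribed with oligo dT18 and M-MLV (42 °C 60 min). PCR of 30 cycles (95/58/72 °C), products run on 1.2% agarose. β-actin as internal control; three repeats.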

Quadruplex DNA [20] = test: Binding affinity to 5'-biotin labeled c-myc promoter G-quadruplex DNA Pu27 (unknown origin) by surface plasmon resonance method; type: nucleic-acid assay
How it was run: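 SPR: 5'-biotin DNA diluted to 1 μM and captured (1000 RU) on a sensor chip, with a blank cell as reference. Running buffers: Py33 in 20 mM MES pH 5.8, 100 mM KCl, 0.05% Tween-20; Pu27 and duplex in 50 mM Tris-HCl pH 7.4, 100 mM KCl. Six ligand concentrations serially diluted from DMSO stock. Association 260 s, dissociation 300 s at 25 °C; NaOH regeneration; blank sensorgrams subtracted.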

SMILES: Cc1ccc2nc3ccc(C)cc3c(NCCCNCCNCCCNc3c4cc(C)ccc4nc4ccc(C)cc34)c2c1
- Activity [1]: Non-Toxic
- Activity [2]: Active
- inhibition at 0.5 µM (SiHa [3]): 85%
- Activity (Quadruplex DNA [4]): Active
- Activity (SiHa [5]): 5.5%
- Activity (CA46 [6]): inactive
- Activity (Quadruplex DNA [7]): Active
- Activity (Quadruplex DNA [8]): < 73.9%
- Activity (Quadruplex DNA [9]): < 39.8%
- Activity [10]: Non-Toxic
- Activity (CA46 [11]): inactive
- Activity (Quadruplex DNA [12]): inactive
- Activity (Quadruplex DNA [13]): Active
- ΔTm [14]: 11 °C
- Activity [15]: Non-Toxic
- Activity (CA46 [16]): inactive
- Activity (SiHa [17]): 18.1%
- Activity [18]: Active
- Activity (Quadruplex DNA [19]): Dose-dependent effect
- Kd (Quadruplex DNA [20]): 7.7 µM
